Source: ChEMBL document CHEMBL1153988 (J Med Chem, 2009)
Active and inactive are the calls of the source. No cut-off for these calls is given here.

What was measured:
[1] = tested on: Mus musculus; assay: Anticonvulsant activity in CF1 albino mouse assessed as protection against maximal electroshock-induced seizures at 100 mg/kg, ip after 0.5 hrs; assay type: functional, organism-based; set-up: dose 100 mg/kg
Outline: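 Adult male CF no. 1 albino mice (18-25 g). Test compound suspended in 0.5% methylcellulose and given intraperitoneally at 0.01 mL/g body weight. Maximal electroshock challenge at the stated time. Read-out is the number of animals protected over the number tested; neurotoxicity is scored in parallel.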

[2] = tested on: Rattus norvegicus; assay: Anticonvulsant activity in albino Sprague-Dawley rat assessed as protection against pilocarpine-induced status epilepticus dosed ip after 30 mins of pilocarpine induction; assay type: functional; settings: 0.5 h
Outline: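 Rat pilocarpine status epilepticus model. Compound is given 30 min after pilocarpine status induction, or after the first stage III seizure. Seizure severity is rated on the Racine scale and scored as protection or no protection. Doses of 50, 75 and 100 mg/kg were used, with 7, 6 and 7 rats respectively. ED50 was derived by probit analysis.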

[3] = tested on: Rattus norvegicus; assay: Anticonvulsant activity in albino Sprague-Dawley rat assessed as protection against scMet-induced seizures at 2 mg/kg, po; assay type: functional, organism-based; set-up: dose 2 mg/kg
Outline: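 Oral dosing of male Sprague-Dawley rats (100-150 g) with compound in 0.5% methylcellulose. Convulsant challenge given subcutaneously as a 2.82% pentylenetetrazol solution in 0.9% saline. Groups of about 8 rats per dose. For quantitation, doses spanning 0% to 100% protection were fitted by probit analysis to give ED50 with 95% confidence interval.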

[4] = tested on: Mus musculus; assay: Anticonvulsant activity in CF1 albino mouse assessed as protection against scMet-induced seizures at 30 mg/kg, ip after 4 hrs; assay type: functional, organism-based; set-up: dose 30 mg/kg
Outline: (§1)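 Adult male CF no. 1 albino mice (18-25 g) dosed intraperitoneally with compound suspended in 0.5% methylcellulose (0.01 mL/g). Convulsant challenge given subcutaneously as a 0.85% pentylenetetrazol solution in 0.9% saline. Read-out is animals protected over animals tested, with neurotoxicity scored in parallel.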

[5] = tested on: Mus musculus; assay: Teratogenic effect in SWV mouse assessed as number of dead fetuses at 336 mg/kg, ip administered on morning of day 8 of gestation; assay type: toxicity, organism-based; set-up: dose 336 mg/kg, route intraperitoneal; settings: in vivo
Outline: (§2)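 Inbred SWV mouse strain highly susceptible to VPA-induced neural tube defects. Each dam received a single ip injection on gestation day 8.5, dosed within 1.8-4.2 mmol/kg, against a control of 25% aqueous Cremophor EL. Groups were compared with the control, and with the matched VPA sodium-salt dose, by Fisher's exact test (p < 0.05).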

[6] = tested on: Rattus norvegicus; assay: Anticonvulsant activity in albino Sprague-Dawley rat assessed as protection against maximal electroshock-induced seizures at 100 mg/kg, po; assay type: functional, organism-based; set-up: dose 100 mg/kg
Outline: (§3)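 Adult male Sprague-Dawley albino rats (100-150 g) dosed orally with compound suspended in 0.5% methylcellulose (0.04 mL per 10 g). Maximal electroshock challenge at the stated time. Protection is scored in 25% steps as the fraction of animals protected, with neurotoxicity recorded in parallel.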

[7] = tested on: Mus musculus; assay: Anticonvulsant activity in CF1 albino mouse assessed as protection against scMet-induced seizures at 100 mg/kg, ip after 4 hrs; assay type: functional, organism-based; set-up: dose 100 mg/kg; outline: as §1
[8] = tested on: Mus musculus; assay: Teratogenic effect in SWV mouse assessed as number of implants at 502 mg/kg, ip administered on morning of day 8 of gestation; assay type: toxicity, organism-based; set-up: dose 502 mg/kg, route intraperitoneal; settings: in vivo; outline: as §2
[9] = tested on: Rattus norvegicus; assay: Anticonvulsant activity in albino Sprague-Dawley rat assessed as protection against scMet-induced seizures at 50 mg/kg, po after 30 mins; assay type: functional
Outline: (§4)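 Male Sprague-Dawley albino rats (100-150 g) were given the compound orally as a suspension in 0.5% methylcellulose. Seizures were induced by subcutaneous pentylenetetrazol, dissolved in 0.9% saline as a 2.82% solution. The read-out was animals protected over animals tested.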

[10] = tested on: Mus musculus; assay: Anticonvulsant activity in CF1 albino mouse assessed as protection against 32 mA-current-induced seizure at 130 mg/kg, ip by 6Hz psychomotor seizure test; assay type: functional, organism-based; set-up: dose 130 mg/kg
Outline: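 6 Hz psychomotor seizure test in male CF no. 1 mice, with compound given ip as a 0.5% methylcellulose suspension. Groups of 8 animals per dose. The 32 mA test used 25, 70 and 130 mg/kg; the 44 mA test used 25, 50, 75 and 100 mg/kg. ED50 and 95% confidence interval were obtained by probit analysis.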

[11] = tested on: Mus musculus; assay: Anticonvulsant activity in CF1 albino mouse assessed as protection against scMet-induced seizures at 50 mg/kg, ip; assay type: functional, organism-based; set-up: dose 50 mg/kg; outline: as §1
[12] = tested on: Mus musculus; assay: Teratogenic effect in SWV mouse assessed as resorptions at 502 mg/kg, ip administered on morning of day 8 of gestation; assay type: toxicity, organism-based; set-up: dose 502 mg/kg, route intraperitoneal; settings: in vivo; outline: as §2
[13] = tested on: Rattus norvegicus; assay: Anticonvulsant activity in albino Sprague-Dawley rat assessed as protection against scMet-induced seizures at 50 mg/kg, po after 1 hr; assay type: functional; outline: as §4
[14] = tested on: Rattus norvegicus; assay: Anticonvulsant activity in albino Sprague-Dawley rat assessed as protection against maximal electroshock-induced seizures at 50 mg/kg, po after 2 hrs; assay type: functional; outline: as §3
[15] = tested on: Mus musculus; assay: Neurotoxicity in CF1 albino mouse at 30 mg/kg, ip after 4 hrs; assay type: toxicity, organism-based; set-up: dose 30 mg/kg, route intraperitoneal; settings: in vivo
Outline: (§5)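 Male CF no. 1 albino mice (18-25 g) received a single ip dose as a suspension in 0.5% methylcellulose. The read-out was the number of animals showing neurotoxicity (minimal motor impairment) over the number tested.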

[16] = tested on: Rattus norvegicus; assay: Anticonvulsant activity in ip dosed albino Sprague-Dawley rat assessed as protection against pilocarpine-induced status epilepticus; assay type: functional
Outline: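 Rat pilocarpine-induced status model: drug was given either at the first stage III seizure (time 0) or 30 min after status induction, […]. Seizure severity was scored on the Racine scale as protection or no protection. Time 0 used 12, 25, 50 and 100 mg/kg with 8 rats per dose. The 30 min arm used 50, 75 and 100 mg/kg with 7, 6 and 7 rats. ED50 was calculated.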

[17] = tested on: Mus musculus; assay: Teratogenic effect in SWV mouse assessed as resorptions at 671 mg/kg, ip administered on morning of day 8 of gestation; assay type: toxicity, organism-based; set-up: dose 671 mg/kg, route intraperitoneal; settings: in vivo; outline: as §2
[18] = tested on: Rattus norvegicus; assay: Anticonvulsant activity in albino Sprague-Dawley rat assessed as protection against scMet-induced seizures at 50 mg/kg, po after 4 hrs; assay type: functional; outline: as §4
[19] = tested on: Mus musculus; assay: Anticonvulsant activity in CF1 albino mouse assessed as protection against scMet-induced seizures at 300 mg/kg, ip after 0.5 hrs; assay type: functional, organism-based; set-up: dose 300 mg/kg; outline: as §1
[20] = species on record: Rattus norvegicus; assay: Anticonvulsant activity in hippocampal kindled Sprague-Dawley rat model; assay type: functional; settings: albino Sprague-Dawley, Hippocampus
[21] = tested on: Mus musculus; assay: Anticonvulsant activity in CF1 albino mouse assessed as protection against scMet-induced seizures at 300 mg/kg, ip after 4 hrs; assay type: functional, organism-based; set-up: dose 300 mg/kg; outline: as §1
[22] = tested on: Mus musculus; assay: Neurotoxicity in CF1 albino mouse assessed as minimal motor impairment at 150 mg/kg, ip; assay type: toxicity, organism-based; set-up: dose 150 mg/kg, route intraperitoneal; settings: in vivo; outline: as §5
[23] = species on record: Mus musculus; assay: Protective index, ratio of TD50 for CF1 albino mouse to ED50 for 32 mA current-induced CF1 albino mouse seizure model; assay type: functional
Outline: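 Protective index is the mouse TD50 (minimal motor impairment) divided by the 6 Hz test ED50 at 32 or 44 mA. Male CF no. 1 mice were dosed ip in 0.5% methylcellulose, and values came from probit analysis.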

[24] = tested on: Rattus norvegicus; assay: Anticonvulsant activity in albino Sprague-Dawley rat assessed as protection against maximal electroshock-induced seizures at 50 mg/kg, po after 30 mins; assay type: functional; outline: as §3

## CC1(C)C(C)(C)C1(F)C(N)=O
[1]
  Activity: Non-toxic
[2]
  ED50: 80 mg/kg
[3]
  Activity: inactive
[4]
  Activity: Non-toxic
[5]
  Activity: 0
[6]
  Activity: inactive
[7]
  Activity: Non-toxic
[8]
  Activity: 127
[9]
  Activity: 75%
[10]
  Activity: Active
[11]
  Activity: Active
[12]
  Activity: 26.8%
[13]
  Activity: 75%
[14]
  Activity: inactive
[15]
  Activity: Non-toxic
[16]
  ED50: 23 mg/kg
[17]
  Activity: 78.2%
[18]
  Activity: 50%
[19]
  Activity: Toxic
[20]
  ED50: 30 mg/kg
[21]
  Activity: Non-toxic
[22]
  Activity: Toxic
[23]
  PI: 2.1
[24]
  Activity: inactive
